Structures are written as SMILES. Several values for one entry are separate records, joined by “and”; a condition that tells them apart may be missing. Identical values can stand only once. Activity calls are given as the source filed them.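 Rule for the calls: active = fitted curve rises to an activation of 500 at or below the top valid dose; inactive = the rest, including activity in the falling direction.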

System in the first test: not listed separately
As to the kind of experiment: HRE-luciferase activation in zinc medium, dose response, mechanism study for HIF pathway activator project, cell-based, U2OS, luminescence, dry powder, set 2 (AID 493234). Particulars: U2OS HRE-luciferase, zinc medium, luminescence; at 38 µM (top of the series). In outline:
(§1)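 Assay system: U2OS cells with stable HRE-luciferase reporter; Schedule: 24 h cell growth at 37 °C, then 24 h compound exposure; Reagent: zinc sulfate, 50 µM final, added before compound addition; Dosing: 8-point compound series in 3-fold steps; Buffer or medium: phenol red-free DMEM, 10% FBS, no hygromycin; Measured by: Steady-Glo luminescence.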
Regarding `O=C(Nc1cnc2ccccc2c1)c1cc(-c2ccccc2)on1`, the activation was 10.1% (inactive). Still for that read-out and setting: as for `c1ccc(-c2nnc(Nc3nc(-c4ccccn4)nnc3-c3ccccc3)s2)cc1`, the figure is 141% (inactive); as for `O=C(NCCCN1CCOCC1)c1cc(-c2ccccc2)on1`, 449% (inactive); as for `CC(C)(C)OC(=O)N1CCN(Cc2ccc(O)c3ncccc23)CC1`, 4.29% (inactive). The same measure, in the same setting: as for `c1ccc(-c2nnc(-c3ccccn3)nc2Nc2nc3ccccc3s2)cc1`, the figure is -16.5% (inactive); as for `O=C(c1cc(-c2ccccc2)on1)N1CCC(N2CCOCC2)CC1`, 1.96% (inactive).

As to `CN1CCN(C(=O)c2cc(-c3ccccc3)on2)CC1`, the activation was -12.5% (inactive). For `O=C(Nc1ncc2ccccc2n1)c1cc(-c2ccccc2)on1`, the activation is 34.5% (inactive). Consider `O=C(Nc1ccc2ccccc2n1)c1cc(-c2ccccc2)on1`, for which the activation was -7.7% (inactive). On the same count and under the same terms, then `Oc1ccc(CN2CCc3ccccc3C2)c2cccnc12`, with -19.3% (inactive) and -19.9% (inactive); and `Oc1ccc(CNC2Cc3ccccc3C2)c2cccnc12`, with 217% (inactive); and `O=C(NCC1CC1)c1cc(-c2ccccc2)on1`, with 386% (inactive). The same measure, in the same setting: then `Cc1ccc(NC(=O)c2cc(-c3ccccc3)on2)cn1`, with 20.6% (inactive). Same read-out and setting: then `CN(C)CCNC(=O)c1cc(-c2ccccc2)on1`, with 9.51% (inactive); and `O=C(NCCCO)c1cc(-c2ccccc2)on1`, with 325% (inactive); and `O=C(Nc1nnc(-c2ccccc2)s1)c1cc(-c2ccccc2)on1`, with 4.85% (inactive).

In the case of `c1ccc(-c2csc(Nc3nc(-c4ccccn4)nnc3-c3ccccc3)n2)cc1`, the activation is 86.1% (inactive).

With `O=C(Nc1ncc(-c2ccccc2)o1)c1cc(-c2ccccc2)on1`, the activation is -4.08% (inactive). As for `Cc1ccc(CNC(=O)c2cc(-c3ccccc3)on2)cc1`, the activation was -6.78% (inactive). Take `Cc1cccc(CNC(=O)c2cc(-c3ccccc3)on2)c1`: the activation was -0.529% (inactive). Same read-out and setting: as for `O=C(NC1CCc2ccccc2C1)c1cc(-c2ccccc2)on1` (configuration not stated), the figure is -5.89% (inactive); as for `O=C(c1cc(-c2ccccc2)on1)N1CCN(c2ccncc2)CC1`, -5.2% (inactive). With `CC(C)(C)CCNC(=O)c1cc(-c2ccccc2)on1`, the activation is 247% (inactive). Same read-out and setting: as for `O=C(c1cc(-c2ccccc2)on1)N1CCC(CO)CC1`, the figure is -4.31% (inactive). Same read-out and setting: then `O=C(Nc1nc(-c2ccccc2)cs1)c1cc(-c2ccccc2)on1`, with -1.71% (inactive); and `O=C(NC1Cc2ccccc2C1)c1cc(-c2ccccc2)on1`, with 56% (inactive); and `Cc1cccc(NC(=O)c2cc(-c3ccccc3)on2)n1`, with 24.2% (inactive).

Take `CC1CN(Cc2ccc(O)c3ncccc23)CC(C)O1` (configuration not stated): the activation is -5.99% (inactive). With `O=C(Nc1nc2ccccc2s1)c1cc(-c2ccccc2)on1`, the activation was 14.8% (inactive). `O=C(NCc1ccccc1)c1cc(-c2ccccc2)on1`: the activation is 32.9% (inactive). `Oc1ccc(CN2CCC(Cc3ccccc3)CC2)c2cccnc12`: the activation was -5.34% (inactive). Consider `Cn1c(-c2ccccc2)cnc1NC(=O)c1cc(-c2ccccc2)on1`, for which the activation was 9.13% (inactive).

As to `Oc1ccc(CNC2CCc3ccccc32)c2cccnc12` (configuration not stated), the activation is -23.4% (inactive). With `O=C(NCCN1CCCCC1)c1cc(-c2ccccc2)on1`, the activation is 32.2% (inactive). Consider `N#CC1(c2ccccc2)CCN(Cc2ccc(O)c3ncccc23)CC1`, for which the activation is 27.6% (inactive). With `O=C(NCC1CCCCC1)c1cc(-c2ccccc2)on1`, the activation is 52.6% (inactive). Same read-out and setting: then `Cc1ccccc1CNC(=O)c1cc(-c2ccccc2)on1`, with 15.2% (inactive); and `c1ccc(-c2cnc(Nc3nc(-c4ccccn4)nnc3-c3ccccc3)s2)cc1`, with 19.5% (inactive); and `O=C(c1cc(-c2ccccc2)on1)N1CCc2cccnc21`, with 3.59% (inactive). Turning to `Oc1ccc(CN2CCC3CCCCC3C2)c2cccnc12` (configuration not stated), the activation is 275% (inactive).

With `COc1ccccc1N1CCN(Cc2ccc(O)c3ncccc23)CC1`, the activation is -1.45% (inactive). Consider `c1ccc(-c2nnc(-c3ccccn3)nc2Nc2cnc3ccccc3n2)cc1`, for which the activation is -25.9% (inactive). Take `Cn1c(-c2ccccc2)cnc1Nc1nc(-c2ccccn2)nnc1-c1ccccc1`: the activation was 109% (inactive). Still for that read-out and setting: as for `Cn1c(NC(=O)c2cc(-c3ccccc3)on2)nc2ccccc21`, the figure is -0.203% (inactive); as for `O=C(NCCN1CCOCC1)c1cc(-c2ccccc2)on1`, 430% (inactive); as for `O=C(c1cc(-c2ccccc2)on1)N1CCC(N2CCCC2)CC1`, 4.99% (inactive). The same measure, in the same setting: then `OCC1CCN(Cc2ccc(O)c3ncccc23)CC1`, with 12.5% (inactive); and `O=C(Nc1cn2ccccc2n1)c1cc(-c2ccccc2)on1`, with 7.47% (inactive).

Another test concerns U2OS HRE-luciferase, zinc medium, luminescence. The test is described as above.
Conditions: not given
Put shortly: as §1
As to `c1ccc(-c2nnc(-c3ccccn3)nc2NCC2CC2)cc1`, the AC500 is 16.1 µM. Still for that read-out and setting: as for `c1ccc(-c2nnc(-c3ccccn3)nc2NCc2cccnc2)cc1`, the figure is 19 µM; as for `CCCCNC(=O)c1cc(-c2ccccc2)on1`, 32.2 µM.

As for `c1ccc(-c2nnc(-c3ccccn3)nc2N2CCC(N3CCOCC3)CC2)cc1`, the AC500 was 16.2 µM. On to `Cc1ccccc1CNc1nc(-c2ccccn2)nnc1-c1ccccc1`, for which the AC500 is 7.16 µM.

As to `Cc1cccc(Nc2nc(-c3ccccn3)nnc2-c2ccccc2)n1`, the AC500 was 13.2 µM. Still for that read-out and setting: then `CC(C)(C)c1ccc(CNc2nc(-c3ccccn3)nnc2-c2ccccc2)cc1`, with 2.89 µM. `CN1CCN(c2nc(-c3ccccn3)nnc2-c2ccccc2)CC1`: the AC500 was 15.8 µM.

For `Clc1cccc(CNc2nc(-c3ccccn3)nnc2-c2ccccc2)c1`, the AC500 is 2 µM.

On to `O=C(NCCCn1ccnc1)c1cc(-c2ccccc2)on1`, for which the AC500 was 16.4 µM. In the case of `CC(C)(C)CCNc1nc(-c2ccccn2)nnc1-c1ccccc1`, the AC500 is 4.65 µM and 2.47 µM. For `C[C@@H](Nc1nc(-c2ccccn2)nnc1-c1ccccc1)C1CCCCC1`, the AC500 was 6.94 µM. As to `Cc1ccc(Nc2nc(-c3ccccn3)nnc2-c2ccccc2)cn1`, the AC500 was 17.8 µM.

Consider `C=CCNc1nc(-c2ccccn2)nnc1-c1ccccc1`, for which the AC500 was 15 µM.

As for `C[C@H](Nc1nc(-c2ccccn2)nnc1-c1ccccc1)C1CCCCC1`, the AC500 was 5.01 µM. For `c1ccc(-c2cccc(CNc3nc(-c4ccccn4)nnc3-c3ccccc3)c2)cc1`, the AC500 is 3.69 µM. With `c1ccc(-c2nnc(-c3ccccn3)nc2NCCCN2CCOCC2)cc1`, the AC500 was 16 µM. Take `c1ccc(-c2nnc(-c3ccccn3)nc2N2CCC(C3CCCCC3)C2)cc1` (configuration not stated): the AC500 was 6.32 µM. For `COc1cccc(CNc2nc(-c3ccccn3)nnc2-c2ccccc2)c1`, the AC500 is 3.92 µM. For the compound `CN(C)c1nc(-c2ccccn2)nnc1-c1ccccc1`, the AC500 is 20.2 µM. As for `c1ccc(-c2nnc(-c3ccccn3)nc2NCCc2ccccn2)cc1`, the AC500 is 18 µM. Turning to `COc1ccc(CNc2nc(-c3ccccn3)nnc2-c2ccccc2)cc1`, the AC500 is 5.26 µM. With `c1ccc(-c2nnc(-c3ccccn3)nc2N2CCC(c3ccccc3)C2)cc1` (configuration not stated), the AC500 was 3.01 µM.

For the compound `c1ccc(CCNc2nc(-c3ccccn3)nnc2-c2ccccc2)cc1`, the AC500 is 7.94 µM. The same measure, in the same setting: then `Cc1ccc(CNc2nc(-c3ccccn3)nnc2-c2ccccc2)cc1C`, with 2.19 µM; and `c1ccc(-c2nnc(-c3ccccn3)nc2NCC2CCOCC2)cc1`, with 18.8 µM; and `O=C(NCCCCO)c1cc(-c2ccccc2)on1`, with 12.1 µM.

For `c1ccc(-c2nnc(-c3ccccn3)nc2NCc2ccccn2)cc1`, the AC500 is 20.8 µM. `c1ccc(-c2nnc(-c3ccccn3)nc2N2CCN(c3ccncc3)CC2)cc1`: the AC500 was 15.3 µM.

Regarding `Cc1ccc(CNc2nc(-c3ccccn3)nnc2-c2ccccc2)cc1`, the AC500 was 7.26 µM. On the same count and under the same terms, as for `OCC1CCN(c2nc(-c3ccccn3)nnc2-c2ccccc2)CC1`, the figure is 21.1 µM. For `c1ccc(CNc2nc(-c3ccccn3)nnc2-c2ccccc2)cc1`, the AC500 is 6.89 µM. For `C[C@@H](Nc1nc(-c2ccccn2)nnc1-c1ccccc1)c1ccccc1`, the AC500 is 6.17 µM. Still for that read-out and setting: then `c1ccc(-c2nnc(-c3ccccn3)nc2NCC2CCCCC2)cc1`, with 5.43 µM; and `Cc1cccc(CNc2nc(-c3ccccn3)nnc2-c2ccccc2)c1`, with 6.47 µM; and `c1ccc(-c2nnc(-c3ccccn3)nc2NCCN2CCOCC2)cc1`, with 15.7 µM. On the same count and under the same terms, then `OCCCNc1nc(-c2ccccn2)nnc1-c1ccccc1`, with 22.9 µM.

On to `CC(Nc1nc(-c2ccccn2)nnc1-c1ccccc1)c1ccccc1` (configuration not stated), for which the AC500 is 9.22 µM. On the same count and under the same terms, as for `c1ccc(-c2ccc(CNc3nc(-c4ccccn4)nnc3-c3ccccc3)cc2)cc1`, the figure is 3.41 µM.

For the origin of these results see PubChem BioAssay AID493234 (Broad Institute, 2011).
